The source of these data is ChEMBL document CHEMBL4270537, “Design and biological evaluation of novel triaryl pyrazoline derivatives with dioxane moiety for selective BRAFV600E inhibition” (Eur J Med Chem, 2018).

In one data set the test system is WM 266-4. The experiment in a line: Antiproliferative activity against human WM266.4 cells after 48 hrs by MTT assay. It is filed as functional. The settings on record: WM 266-4, 48 h. The procedure, abridged:
(§1)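 MTT reduction assay. Cell lines grown to log phase in DMEM with 10% FBS (A375 in DMEM with sodium pyruvate added), seeded at 10⁴ cells/well in 96-well plates. Three replicate wells per concentration, each assay run three times, GI50 averaged.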
Background: Tetrazolium dyes change colour on reduction, which living cells bring about.

The test system of a further data set is HCT-116. Description: Antiproliferative activity against human HCT116 cells after 48 hrs by MTT assay. In kind it is functional. Conditions: HCT-116, 48 h. The procedure, abridged: as §1
Another data set deals with HT-29. Description: Antiproliferative activity against human HT-29 cells after 48 hrs by MTT assay. In kind it is functional. The settings on record: HT-29, 48 h. The procedure, abridged: as §1
In data set [1] the test system is A-375. The experiment in a line: Antiproliferative activity against human A375 cells after 48 hrs by MTT assay. In kind it is functional. Conditions: A-375, 48 h. The procedure, abridged:
as §1

Data set [2] in a line: Antiproliferative activity against human WM1361 cells after 48 hrs by MTT assay. The settings on record: WM1361, 48 h. In kind it is functional. In short, it runs like this: as §1
The target of data set [3] is Serine/threonine-protein kinase B-raf (Mus musculus, UniProt P28028, V600E). The experiment in a line: Inhibition of mouse full length GST-tagged BRAF V600E mutant using recombinant human full length N-terminal His-tagged MEK1 as substrate preincubated for 1 hr followed by substrate addition measured after 25 mins.
The target of data set [4] is Serine/threonine-protein kinase B-raf (Homo sapiens, UniProt P15056). The experiment in a line: Inhibition of recombinant human full length GST-tagged wild type BRAF expressed in baculovirus expression system using recombinant human full length N-terminal His-tagged MEK1 as substrate preincubated for 1 hr followed by substrate addition measured after 25 mins.
For data set [5], the system named is A-375. Description: Antitumor activity against human A375 cells xenografted in nude mouse assessed as tumor weight at 5 mg/kg, ip administered every second day for 14 days and measured on day 15. It is filed as functional. The procedure, abridged: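 A375 cells, 3 × 10⁶ in 0.1 mL cold PBS, injected subcutaneously into right flank of nude mice. Treatment began when tumors reached ~100 mm³; mice randomized, 5 per group. Compound suspended in olive oil, given intraperitoneally every second day for 14 days. Body weight recorded every two days; tumors excised and weighed on day 15.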

The test system of a further data set is Mus musculus. Description: Toxicity in nude mouse xenografted with human A375 cells assessed as body weight loss at 5 mg/kg, ip administered every second day for 14 days and measured every 2 days. The settings on record: in vivo. It is filed as organism-based. In short, it runs like this: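 Nude mice bearing subcutaneous right-flank A375 xenografts (3×10⁶ cells in cold PBS) were randomized into groups of 5 at about 100 mm³. Compounds were suspended in olive oil and given intraperitoneally every second day for 14 days. Body weight was recorded every two days.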
On the technique in general: A xenograft is tissue or cells of one species grown in another, often human tumour cells in immunodeficient mice.

Data set [6] is described as follows: Cytotoxicity against human LO2 cells assessed as decrease in cell viability after 48 hrs by MTT assay. It is filed as cell-based, L02. The procedure, abridged: as §1
For data set [7], the target named is RAF proto-oncogene serine/threonine-protein kinase (Homo sapiens, UniProt P04049, Y340D/Y341D). The experiment in a line: Inhibition of recombinant human GST-tagged c-RAF (306 to 648 residues) Y340D/Y341D mutant expressed in baculovirus expression system using recombinant human full length N-terminal His-tagged MEK1 as substrate preincubated for 1 hr followed by substrate addition measured after 25 mins.

A short description of data set [8]: Cytotoxicity against HEK293T cells assessed as decrease in cell viability after 48 hrs by MTT assay. In kind it is cell-based, HEK-293T. Conditions: human. The procedure, abridged: as §1
Data set [9] relates to Serine/threonine-protein kinase B-raf (Homo sapiens), P15056 [V600E]. Description: Inhibition of BRAF V600E mutant in human A375 cells assessed as decrease in MEK1/2 phosphorylation up to 0.3 uM after 30 mins by Western blot analysis. In kind it is cell-based. In general terms: Immunoblotting shows a protein as a band on a membrane.
Data set [10] has as its target Mitogen-activated protein kinase 8 (Homo sapiens, UniProt P45983). Description: Inhibition of N-terminal flag-tagged JNK1 (unknown origin) expressed in baculovirus expression system after 60 mins in presence of [gamma-32P]ATP by topcount scintillation method. The procedure, abridged: (§2)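 Baculovirus-expressed N-terminal FLAG-tagged kinases in 25 mM HEPES pH 7.5, 10 mM Mg acetate, 1 mM DTT, 0.5 µM ATP plus [γ-³²P]ATP, 50 µL. p38α: 100 ng enzyme, MBP substrate. JNK1: 10 ng enzyme, 1 µg c-Jun. Compound and enzyme preincubated 5 min, ATP started the reaction, 60 min at 30 °C. Stopped with 10% TCA, filtered, washed with 3% phosphoric acid, counted by TopCount.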

Data set [11] concerns the target Dual specificity mitogen-activated protein kinase kinase; MEK1/2 (Homo sapiens, UniProt P36507+Q02750). Description: Inhibition of MEK1/2 (unknown origin). In kind it is protein assay.
Data set [12] has as its target Mitogen-activated protein kinase 14 (Homo sapiens, UniProt Q16539). The experiment in a line: Inhibition of N-terminal flag-tagged p38alpha (unknown origin) expressed in baculovirus expression system using MBP as substrate preincubated for 5 mins followed by substrate addition measured after 60 mins in presence of [gamma-32P]ATP by topcount scintillation method. The procedure, abridged: as §2

Activity calls are given as the source filed them. The calls are words filed in the database; no cut-off is given here.

Serine/threonine-protein kinase B-raf (Homo sapiens, UniProt P15056), sequence (P15056 whole entry): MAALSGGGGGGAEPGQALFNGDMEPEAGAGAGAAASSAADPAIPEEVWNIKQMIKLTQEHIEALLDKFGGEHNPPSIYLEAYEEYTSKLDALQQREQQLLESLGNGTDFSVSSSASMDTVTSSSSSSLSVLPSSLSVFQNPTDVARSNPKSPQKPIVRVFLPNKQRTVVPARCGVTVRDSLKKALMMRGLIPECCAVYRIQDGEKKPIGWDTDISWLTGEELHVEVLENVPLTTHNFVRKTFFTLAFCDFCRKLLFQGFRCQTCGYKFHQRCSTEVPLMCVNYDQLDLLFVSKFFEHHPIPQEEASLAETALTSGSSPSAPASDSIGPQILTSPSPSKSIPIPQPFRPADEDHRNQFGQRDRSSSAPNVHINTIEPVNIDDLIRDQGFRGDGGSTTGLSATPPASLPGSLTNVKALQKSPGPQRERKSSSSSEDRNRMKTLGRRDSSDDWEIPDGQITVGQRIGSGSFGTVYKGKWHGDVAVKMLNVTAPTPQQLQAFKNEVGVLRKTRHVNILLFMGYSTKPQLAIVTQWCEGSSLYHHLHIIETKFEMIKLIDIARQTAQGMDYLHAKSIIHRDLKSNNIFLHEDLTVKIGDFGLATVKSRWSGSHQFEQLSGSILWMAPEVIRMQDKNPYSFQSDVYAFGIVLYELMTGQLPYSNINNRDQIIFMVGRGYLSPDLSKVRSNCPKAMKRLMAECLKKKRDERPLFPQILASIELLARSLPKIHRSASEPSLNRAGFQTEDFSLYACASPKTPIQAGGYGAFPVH
Serine/threonine-protein kinase B-raf (Mus musculus, UniProt P28028, V600E), sequence (P28028 whole entry, looked up, stated change not applied): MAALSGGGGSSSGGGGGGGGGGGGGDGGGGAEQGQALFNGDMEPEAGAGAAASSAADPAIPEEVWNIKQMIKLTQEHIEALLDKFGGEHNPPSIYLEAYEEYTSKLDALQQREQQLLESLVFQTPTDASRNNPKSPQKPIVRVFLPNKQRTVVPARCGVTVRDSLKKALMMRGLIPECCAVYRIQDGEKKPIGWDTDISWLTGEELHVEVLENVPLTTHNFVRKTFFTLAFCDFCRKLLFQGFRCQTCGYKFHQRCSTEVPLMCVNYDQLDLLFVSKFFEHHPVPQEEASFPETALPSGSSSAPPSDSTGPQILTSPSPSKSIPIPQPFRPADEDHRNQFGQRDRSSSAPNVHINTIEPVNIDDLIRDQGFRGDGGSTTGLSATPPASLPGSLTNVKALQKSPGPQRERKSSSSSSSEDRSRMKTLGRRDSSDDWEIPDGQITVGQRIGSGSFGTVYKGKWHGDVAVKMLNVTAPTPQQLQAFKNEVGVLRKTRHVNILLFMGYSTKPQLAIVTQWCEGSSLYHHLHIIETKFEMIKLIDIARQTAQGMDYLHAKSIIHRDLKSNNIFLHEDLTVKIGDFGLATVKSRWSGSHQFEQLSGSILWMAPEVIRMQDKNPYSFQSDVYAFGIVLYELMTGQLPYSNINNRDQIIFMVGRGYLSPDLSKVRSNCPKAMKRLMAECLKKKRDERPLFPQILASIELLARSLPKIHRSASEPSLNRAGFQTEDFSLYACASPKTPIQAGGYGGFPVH
Mitogen-activated protein kinase 14, sequence (Q16539 whole entry): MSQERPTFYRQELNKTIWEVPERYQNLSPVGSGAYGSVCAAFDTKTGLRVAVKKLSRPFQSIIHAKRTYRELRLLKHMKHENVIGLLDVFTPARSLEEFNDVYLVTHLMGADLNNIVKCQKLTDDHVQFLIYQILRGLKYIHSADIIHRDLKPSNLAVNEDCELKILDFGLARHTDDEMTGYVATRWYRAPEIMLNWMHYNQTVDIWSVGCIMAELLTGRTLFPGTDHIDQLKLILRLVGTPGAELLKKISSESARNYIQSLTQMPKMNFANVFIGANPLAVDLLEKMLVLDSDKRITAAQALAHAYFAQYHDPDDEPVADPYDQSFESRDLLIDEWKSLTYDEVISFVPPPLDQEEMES
Mitogen-activated protein kinase 8, sequence (P45983 whole entry): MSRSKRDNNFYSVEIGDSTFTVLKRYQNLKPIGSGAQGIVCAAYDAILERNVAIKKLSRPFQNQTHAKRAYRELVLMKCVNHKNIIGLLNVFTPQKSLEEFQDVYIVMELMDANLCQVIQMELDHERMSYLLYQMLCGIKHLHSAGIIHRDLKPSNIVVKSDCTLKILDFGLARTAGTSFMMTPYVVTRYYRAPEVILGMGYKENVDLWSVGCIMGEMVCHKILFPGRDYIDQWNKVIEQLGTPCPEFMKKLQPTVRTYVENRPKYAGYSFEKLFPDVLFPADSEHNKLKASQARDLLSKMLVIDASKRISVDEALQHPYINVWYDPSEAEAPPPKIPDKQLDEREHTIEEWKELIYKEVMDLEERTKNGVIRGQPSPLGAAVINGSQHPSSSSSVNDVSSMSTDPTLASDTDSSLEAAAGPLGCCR
RAF proto-oncogene serine/threonine-protein kinase, sequence (P04049 whole entry Y340D/Y341D, the tested form may be a part): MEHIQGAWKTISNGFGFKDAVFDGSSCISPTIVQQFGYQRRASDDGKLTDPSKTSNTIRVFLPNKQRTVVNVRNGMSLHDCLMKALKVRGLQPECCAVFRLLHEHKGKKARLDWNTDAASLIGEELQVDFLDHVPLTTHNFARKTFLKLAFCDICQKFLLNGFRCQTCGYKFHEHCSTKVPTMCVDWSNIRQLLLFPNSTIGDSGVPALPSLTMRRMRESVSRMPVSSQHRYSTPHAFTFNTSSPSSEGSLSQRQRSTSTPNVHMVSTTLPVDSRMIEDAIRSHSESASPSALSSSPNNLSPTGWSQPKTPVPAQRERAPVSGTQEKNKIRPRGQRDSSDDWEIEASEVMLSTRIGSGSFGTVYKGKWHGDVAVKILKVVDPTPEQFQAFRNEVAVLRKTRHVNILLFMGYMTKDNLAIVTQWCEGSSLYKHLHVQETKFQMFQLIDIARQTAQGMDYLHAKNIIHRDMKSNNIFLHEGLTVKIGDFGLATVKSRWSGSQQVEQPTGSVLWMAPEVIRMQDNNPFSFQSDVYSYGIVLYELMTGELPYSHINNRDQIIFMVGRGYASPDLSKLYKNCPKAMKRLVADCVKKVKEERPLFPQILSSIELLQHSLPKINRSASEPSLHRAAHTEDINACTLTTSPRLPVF
Serine/threonine-protein kinase B-raf (Homo sapiens), P15056 [V600E], sequence (P15056 whole entry V600E): as the sequence (P15056 whole entry) above, with V600E counted along it

As for `S=C(Nc1ccccc1)N1N=C(c2ccccc2)CC1c1ccc2c(c1)OCCO2` (stereo not given), the GI50 in the data set with WM 266-4 was 3.18 µM; in the data set with HCT-116 it was 57.6 µM; in the data set with HT-29, 6.63 µM; in the data set with A-375 [1] it was 1.85 µM; in data set [2] it was 58.5 µM. The IC50 amounted to 0.82 µM in data set [3] and 21.3 µM in data set [4].

For the compound `CCCS(=O)(=O)Nc1ccc(F)c(C(=O)c2c[nH]c3ncc(-c4ccc(Cl)cc4)cc23)c1F` [VEMURAFENIB], the results for the Activity with A-375 [5] and with Mus musculus were 0.41 g and “Non-Toxic”, respectively. The GI50 was determined as 0.21 µM in the data set on WM 266-4; 25.2 µM in the data set with HCT-116; 1.88 µM in the data set on HT-29; 0.95 µM with A-375 [1]; 20.8 µM in [2].

On to `S=C(Nc1ccccc1)N1N=C(c2ccc(Cl)cc2)CC1c1ccc2c(c1)OCCO2` (stereo not given), for which the GI50 in the data set with WM 266-4 is above 200 µM; with HCT-116, above 200 µM; with HT-29, 187 µM; with A-375 [1], 195 µM; in data set [2], above 200 µM. Moreover, the values for the IC50 in [3] and in data set [4] were 135 µM and above 200 µM, respectively.

With `CSc1ccc(C2=NN(C(=S)Nc3ccccc3)C(c3ccc4c(c3)OCCO4)C2)cc1` (stereo not given), the GI50 with WM 266-4 was 197 µM; in the data set with HCT-116, 193 µM; in the data set on HT-29, above 200 µM; in the data set on A-375 [1] it was 159 µM; in [2], 187 µM. The figures for the half-maximal inhibitory concentration (IC50) in data set [3] and in [4] were 84.3 µM and 156 µM, respectively.

For the compound `COc1ccccc1C1=NN(C(=S)Nc2ccccc2)C(c2ccc3c(c2)OCCO3)C1` (stereo not given), the GI50 is 25.8 µM in the data set with WM 266-4; above 200 µM in the data set with HCT-116; 30.5 µM in the data set on HT-29; 20.3 µM in the data set with A-375 [1]; above 200 µM in [2]. Moreover, the half-maximal inhibitory concentration (IC50) in data set [3] is 12.1 µM; in [4], above 200 µM.

In the case of `Fc1ccc(C2=NN(C(=S)Nc3ccccc3)C(c3ccc4c(c3)OCCO4)C2)cc1` (stereo not given), the GI50 is 22.5 µM in the data set on WM 266-4; 61.2 µM in the data set on HCT-116; 37.6 µM with HT-29; 15.7 µM with A-375 [1]; 65.3 µM in [2]. The IC50 came to 11.1 µM in [3] and 23.1 µM in data set [4].

For the compound `S=C(Nc1ccccc1)N1N=C(c2ccc(Cl)c(Cl)c2)CC1c1ccc2c(c1)OCCO2` (stereo not given), the GI50 came to 58.7 µM in the data set on WM 266-4; 125 µM in the data set with HCT-116; 95.3 µM with HT-29; 41.9 µM in the data set on A-375 [1]; 122 µM in data set [2]. The IC50 in data set [3] is 30.6 µM; in [4], 39.3 µM.

In the case of `FC(F)(F)c1ccc(C2=NN(C(=S)Nc3ccccc3)C(c3ccc4c(c3)OCCO4)C2)cc1` (stereo not given), the GI50 in the data set on WM 266-4 came to 52.4 µM; in the data set with HCT-116, 112 µM; in the data set with HT-29, 97.5 µM; in the data set on A-375 [1] it was 43.5 µM; in data set [2], 123 µM. Further, the figures for the IC50 in data set [3] and in [4] were 29.5 µM and 35.6 µM, respectively.

For `S=C(Nc1ccccc1)N1N=C(c2ccc(OCc3ccccc3)cc2)CC1c1ccc2c(c1)OCCO2` (stereo not given), the GI50 at 48 h in [6] was above 200 µM; in [8], 175 µM. The IC50 in data set [7] is 3.15 µM; in data set [10], 88.9 µM; in data set [11], 176 µM; in data set [3], 0.01 µM; in data set [12], above 200 µM; in data set [4], 5.23 µM. Moreover, the GI50 in the data set on WM 266-4 stood at 0.42 µM; in the data set on HCT-116, 8.53 µM; in the data set on HT-29, 0.86 µM; with A-375 [1], 0.35 µM; in [2], 8.23 µM. The inhibition result in [9] is “Active”.

For `S=C(Nc1ccccc1)N1N=C(c2cccs2)CC1c1ccc2c(c1)OCCO2` (stereo not given), the GI50 in the data set on WM 266-4 came out at 154 µM; with HCT-116, 8.19 µM; in the data set with HT-29, 188 µM; in the data set with A-375 [1] it was 121 µM; in [2], 7.96 µM. The IC50 in [3] was found to be 78.3 µM; in [4] it was 5.21 µM.

Consider `O=[N+]([O-])c1ccc(C2=NN(C(=S)Nc3ccccc3)C(c3ccc4c(c3)OCCO4)C2)cc1` (stereo not given), for which the GI50 in the data set on WM 266-4 is 105 µM; in the data set with HCT-116, above 200 µM; in the data set on HT-29, 153 µM; in the data set with A-375 [1], 78.1 µM; in [2], above 200 µM. For the same compound, the IC50 in data set [3] was 57.2 µM; in data set [4], above 200 µM.

As for `Cc1ccc(C2=NN(C(=S)Nc3ccccc3)C(c3ccc4c(c3)OCCO4)C2)cc1` (stereo not given), the GI50 with WM 266-4 was 10.3 µM; in the data set with HCT-116 it was above 200 µM; in the data set on HT-29 it was 19.5 µM; in the data set on A-375 [1] it was 6.32 µM; in data set [2], above 200 µM. The IC50 in data set [3] is 4.28 µM; in data set [4], above 200 µM.

Consider `S=C(Nc1ccccc1)N1N=C(c2ccccc2Br)CC1c1ccc2c(c1)OCCO2` (stereo not given), for which the GI50 with WM 266-4 is above 200 µM; in the data set with HCT-116, 195 µM; in the data set with HT-29 it was above 200 µM; in the data set with A-375 [1], above 200 µM; in [2], above 200 µM. Besides, the IC50 is above 200 µM in [3] and 124 µM in data set [4].

As to `Cc1ccc(C2=NN(C(=S)Nc3ccccc3)C(c3ccc4c(c3)OCCO4)C2)cc1C` (stereo not given), the GI50 is 70.5 µM in the data set on WM 266-4; 144 µM in the data set on HCT-116; 133 µM in the data set with HT-29; 61.3 µM in the data set with A-375 [1]; 148 µM in data set [2]. Besides, the results for the IC50 in data set [3] and in data set [4] were 38.9 µM and 48.9 µM, respectively.

In the case of `S=C(Nc1ccccc1)N1N=C(c2cccc(Cl)c2)CC1c1ccc2c(c1)OCCO2` (stereo not given), the GI50 in the data set with WM 266-4 is above 200 µM; in the data set on HCT-116, 138 µM; in the data set on HT-29, above 200 µM; in the data set with A-375 [1], above 200 µM; in [2], 153 µM. Besides, the IC50 was above 200 µM in data set [3] and 95.9 µM in data set [4].

`S=C(Nc1ccccc1)N1N=C(c2ccc(Br)cc2)CC1c1ccc2c(c1)OCCO2` (stereo not given): the GI50 at 48 h in [6] was found to be 188 µM; in data set [8] it was 152 µM. The IC50 in data set [7] was 17.6 µM; in data set [10], 93.6 µM; in data set [11] it was 188 µM; in data set [3], 0.05 µM; in [12], above 200 µM; in [4], 18.7 µM. In addition, the GI50 in the data set on WM 266-4 is 0.87 µM; in the data set with HCT-116, 32.1 µM; with HT-29 it was 2.58 µM; in the data set with A-375 [1] it was 0.47 µM; in data set [2] it was 37.5 µM.

As a reminder, the GI50 is the concentration that inhibits growth by half. The term IC50 denotes the concentration that inhibits the measured activity by half.
